Source: ChEMBL document CHEMBL3797186, “Single Residue Substitutions That Confer Voltage-Gated Sodium Ion Channel Subtype Selectivity in the NaV1.7 Inhibitory Peptide GpTx-1” (J Med Chem, 2016)
pIC50: −log10 of the molar value. Positions of bridges follow the written chain, without caps; N, C: chain ends. Residues, ends and D or L forms follow the SMILES beside them.

What was measured:
[1] = target: Sodium channel protein type 9 subunit alpha (Homo sapiens, UniProt Q15858); test: Inhibition of human Nav1.7 expressed in HEK293 cells assessed as inward peak current by ion-works quattro patch clamp electrophysiology method; format: cell-based
Sodium channel protein type 9 subunit alpha, sequence (Q15858 whole entry): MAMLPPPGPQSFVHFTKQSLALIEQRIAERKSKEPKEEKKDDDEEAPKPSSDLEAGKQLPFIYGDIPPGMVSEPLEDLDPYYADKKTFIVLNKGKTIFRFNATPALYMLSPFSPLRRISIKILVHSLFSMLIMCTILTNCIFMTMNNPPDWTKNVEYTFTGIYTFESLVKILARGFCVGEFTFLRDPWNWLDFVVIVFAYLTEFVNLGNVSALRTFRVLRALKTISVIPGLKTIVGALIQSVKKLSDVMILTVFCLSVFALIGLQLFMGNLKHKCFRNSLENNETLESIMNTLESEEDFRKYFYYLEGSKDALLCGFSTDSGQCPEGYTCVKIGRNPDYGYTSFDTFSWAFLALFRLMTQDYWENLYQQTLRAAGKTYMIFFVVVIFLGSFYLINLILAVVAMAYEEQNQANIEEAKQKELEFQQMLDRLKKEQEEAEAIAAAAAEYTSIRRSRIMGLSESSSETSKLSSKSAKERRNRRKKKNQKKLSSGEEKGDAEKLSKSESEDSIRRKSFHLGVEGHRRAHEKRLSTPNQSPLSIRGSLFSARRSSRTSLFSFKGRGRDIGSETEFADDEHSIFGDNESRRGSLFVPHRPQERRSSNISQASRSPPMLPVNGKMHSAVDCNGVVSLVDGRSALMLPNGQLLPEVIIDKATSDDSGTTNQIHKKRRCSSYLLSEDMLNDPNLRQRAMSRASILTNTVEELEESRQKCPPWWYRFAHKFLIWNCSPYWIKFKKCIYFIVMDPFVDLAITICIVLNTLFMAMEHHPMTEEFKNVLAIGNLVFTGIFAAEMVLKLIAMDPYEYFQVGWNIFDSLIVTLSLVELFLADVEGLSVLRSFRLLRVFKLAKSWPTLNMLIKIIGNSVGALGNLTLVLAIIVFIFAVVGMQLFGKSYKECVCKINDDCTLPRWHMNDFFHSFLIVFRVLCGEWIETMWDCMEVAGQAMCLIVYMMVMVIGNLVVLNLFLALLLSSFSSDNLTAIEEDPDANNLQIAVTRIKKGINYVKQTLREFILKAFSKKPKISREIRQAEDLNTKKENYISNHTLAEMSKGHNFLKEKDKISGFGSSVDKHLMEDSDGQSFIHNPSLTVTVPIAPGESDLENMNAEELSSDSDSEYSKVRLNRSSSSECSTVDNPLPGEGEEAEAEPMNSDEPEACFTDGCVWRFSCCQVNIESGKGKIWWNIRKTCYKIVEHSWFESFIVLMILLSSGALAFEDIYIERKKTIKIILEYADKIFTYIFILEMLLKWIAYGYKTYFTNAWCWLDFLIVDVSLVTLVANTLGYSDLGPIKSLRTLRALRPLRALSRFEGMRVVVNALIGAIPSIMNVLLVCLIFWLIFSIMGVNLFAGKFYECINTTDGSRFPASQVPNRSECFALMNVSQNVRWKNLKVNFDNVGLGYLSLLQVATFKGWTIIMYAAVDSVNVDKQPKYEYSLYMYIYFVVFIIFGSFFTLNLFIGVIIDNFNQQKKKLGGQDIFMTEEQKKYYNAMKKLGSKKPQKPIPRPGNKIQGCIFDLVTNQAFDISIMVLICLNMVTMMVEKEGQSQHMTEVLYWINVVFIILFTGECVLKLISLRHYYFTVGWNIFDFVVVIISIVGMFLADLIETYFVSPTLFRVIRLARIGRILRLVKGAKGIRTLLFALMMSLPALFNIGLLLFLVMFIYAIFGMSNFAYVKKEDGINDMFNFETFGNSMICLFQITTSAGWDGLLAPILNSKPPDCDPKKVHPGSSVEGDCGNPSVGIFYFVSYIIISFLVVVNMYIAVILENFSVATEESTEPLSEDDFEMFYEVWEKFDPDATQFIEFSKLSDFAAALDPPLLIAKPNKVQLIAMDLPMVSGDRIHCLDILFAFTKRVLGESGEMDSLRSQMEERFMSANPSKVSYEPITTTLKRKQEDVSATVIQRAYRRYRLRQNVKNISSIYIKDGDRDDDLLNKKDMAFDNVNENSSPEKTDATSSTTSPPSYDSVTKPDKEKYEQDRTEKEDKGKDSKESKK

[2] = target: Sodium channel protein type 5 subunit alpha (Homo sapiens, UniProt Q14524); test: Inhibition of human Nav1.5 expressed in HEK293 cells assessed as inward peak current by ion-works quattro patch clamp electrophysiology method; format: cell-based
Sodium channel protein type 5 subunit alpha, sequence (Q14524 whole entry): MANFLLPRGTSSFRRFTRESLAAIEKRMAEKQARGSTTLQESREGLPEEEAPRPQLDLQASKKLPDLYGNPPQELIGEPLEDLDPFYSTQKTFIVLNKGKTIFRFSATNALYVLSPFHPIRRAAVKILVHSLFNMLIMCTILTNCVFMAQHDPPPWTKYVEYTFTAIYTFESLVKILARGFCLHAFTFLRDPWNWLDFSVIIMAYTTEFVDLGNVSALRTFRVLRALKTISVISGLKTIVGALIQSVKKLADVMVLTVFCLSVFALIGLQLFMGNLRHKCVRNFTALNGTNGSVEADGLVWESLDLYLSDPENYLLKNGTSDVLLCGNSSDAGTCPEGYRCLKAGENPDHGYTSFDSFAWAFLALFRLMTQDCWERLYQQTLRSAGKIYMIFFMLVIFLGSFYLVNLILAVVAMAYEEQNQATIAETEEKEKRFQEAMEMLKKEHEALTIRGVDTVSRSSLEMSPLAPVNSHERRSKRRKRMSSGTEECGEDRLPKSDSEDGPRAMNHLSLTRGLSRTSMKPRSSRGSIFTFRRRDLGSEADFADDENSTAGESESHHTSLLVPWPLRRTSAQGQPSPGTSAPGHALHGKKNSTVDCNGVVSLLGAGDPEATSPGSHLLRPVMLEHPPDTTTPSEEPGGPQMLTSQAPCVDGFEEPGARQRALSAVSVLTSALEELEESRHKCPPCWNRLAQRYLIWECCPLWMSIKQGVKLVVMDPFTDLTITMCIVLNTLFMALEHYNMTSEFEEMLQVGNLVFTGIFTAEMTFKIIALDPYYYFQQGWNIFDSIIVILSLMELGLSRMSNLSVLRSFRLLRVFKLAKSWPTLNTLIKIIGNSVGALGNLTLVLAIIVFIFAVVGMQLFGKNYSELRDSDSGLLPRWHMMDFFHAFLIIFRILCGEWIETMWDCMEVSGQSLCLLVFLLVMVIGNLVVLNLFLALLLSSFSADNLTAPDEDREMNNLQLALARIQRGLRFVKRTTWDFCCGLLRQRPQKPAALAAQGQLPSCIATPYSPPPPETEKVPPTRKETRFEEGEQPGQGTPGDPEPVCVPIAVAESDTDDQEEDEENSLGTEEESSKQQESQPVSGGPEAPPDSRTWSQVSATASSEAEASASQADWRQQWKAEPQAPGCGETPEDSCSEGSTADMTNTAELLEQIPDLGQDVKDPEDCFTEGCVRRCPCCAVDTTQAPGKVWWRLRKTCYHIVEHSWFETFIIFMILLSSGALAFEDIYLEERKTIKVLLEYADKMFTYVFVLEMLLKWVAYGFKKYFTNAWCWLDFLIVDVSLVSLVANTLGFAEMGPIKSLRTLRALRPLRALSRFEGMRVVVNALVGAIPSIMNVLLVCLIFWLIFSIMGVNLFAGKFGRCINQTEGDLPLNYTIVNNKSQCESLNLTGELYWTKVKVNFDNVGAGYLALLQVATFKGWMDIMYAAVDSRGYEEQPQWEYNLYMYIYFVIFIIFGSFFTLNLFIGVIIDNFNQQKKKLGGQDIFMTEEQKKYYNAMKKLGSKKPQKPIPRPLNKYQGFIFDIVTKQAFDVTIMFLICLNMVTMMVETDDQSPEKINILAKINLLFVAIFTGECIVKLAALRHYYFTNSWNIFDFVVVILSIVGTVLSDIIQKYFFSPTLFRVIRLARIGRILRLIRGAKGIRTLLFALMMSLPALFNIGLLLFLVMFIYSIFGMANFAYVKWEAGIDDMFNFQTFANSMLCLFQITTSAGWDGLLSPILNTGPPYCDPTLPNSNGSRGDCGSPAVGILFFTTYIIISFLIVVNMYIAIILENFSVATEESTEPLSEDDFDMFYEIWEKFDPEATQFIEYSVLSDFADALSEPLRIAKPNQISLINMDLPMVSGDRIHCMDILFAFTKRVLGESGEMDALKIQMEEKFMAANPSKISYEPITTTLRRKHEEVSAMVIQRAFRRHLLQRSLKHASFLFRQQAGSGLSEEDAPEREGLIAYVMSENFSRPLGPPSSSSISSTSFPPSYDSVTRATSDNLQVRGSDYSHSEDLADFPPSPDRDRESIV
Procedure, shortened: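 Stable HEK293 line expressing human NaV1.5, recorded by population patch clamp on the IonWorks Quattro.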

SMILES: CC[C@H](C)[C@@H]1NC(=O)[C@@H]2CSSC[C@@H]3NC(=O)[C@H](C(C)C)NC(=O)[C@H](CC(C)C)NC(=O)[C@H](CC(N)=O)NC(=O)[C@@H]4CCCN4C(=O)[C@H](CCCNC(=N)N)NC(=O)[C@H](CSSC[C@H](NC(=O)[C@@H](N)CC(=O)O)C(=O)N[C@@H](CC(C)C)C(=O)NCC(=O)N[C@@H](Cc4ccccc4)C(=O)N[C@@H](CCSC)C(=O)N[C@@H](CCCNC(=N)N)C(=O)N[C@@H](CCCCN)C(=O)N2)NC(=O)[C@H](CSSC[C@@H](C(=O)N[C@@H](CCCCN)C(=O)N[C@@H](Cc2ccc(O)cc2)C(=O)N[C@H](C(=O)N[C@@H](Cc2ccccc2)C(N)=O)C(C)C)NC(=O)[C@H](Cc2c[nH]c4ccccc24)NC(=O)[C@H](CCCCN)NC(=O)[C@H](CCC(=O)O)NC(=O)[C@H]([C@@H](C)O)NC(=O)[C@H](CCCNC(=N)N)NC(=O)[C@H](CO)NC3=O)NC(=O)[C@H](CCCCN)NC(=O)[C@H](CC(=O)O)NC(=O)[C@H](CC(N)=O)NC(=O)[C@H](CC(=O)O)NC(=O)[C@@H]2CCCN2C1=O (H-DCLGFMRKCIPDNDKCCRPNLVCSRTEKWCKYVF-NH2; disulfide 2-17, 9-23, 16-30)
- pIC50 [1]: < 5.30
- pIC50 [2]: < 5.30

SMILES: CC[C@H](C)[C@@H]1NC(=O)[C@@H]2CSSC[C@@H]3NC(=O)[C@H](C(C)C)NC(=O)[C@H](CC(C)C)NC(=O)[C@H](CC(N)=O)NC(=O)[C@@H]4CCCN4C(=O)[C@H](CCCNC(=N)N)NC(=O)[C@H](CSSC[C@H](NC(=O)[C@@H](N)Cc4c[nH]c5ccccc45)C(=O)N[C@@H](CC(C)C)C(=O)NCC(=O)N[C@@H](Cc4ccccc4)C(=O)N[C@@H](CCSC)C(=O)N[C@@H](CCCNC(=N)N)C(=O)N[C@@H](CCCCN)C(=O)N2)NC(=O)[C@H](CSSC[C@@H](C(=O)N[C@@H](CCCCN)C(=O)N[C@@H](Cc2ccc(O)cc2)C(=O)N[C@H](C(=O)N[C@@H](Cc2ccccc2)C(N)=O)C(C)C)NC(=O)[C@H](Cc2c[nH]c4ccccc24)NC(=O)[C@H](CCCCN)NC(=O)[C@H](Cc2cnc[nH]2)NC(=O)[C@H]([C@@H](C)O)NC(=O)[C@H](CCCNC(=N)N)NC(=O)[C@H](CO)NC3=O)NC(=O)[C@H](CCCCN)NC(=O)[C@H](CC(=O)O)NC(=O)[C@H](CC(N)=O)NC(=O)[C@H](CC(=O)O)NC(=O)[C@@H]2CCCN2C1=O (H-WCLGFMRKCIPDNDKCCRPNLVCSRTHKWCKYVF-NH2; disulfide 2-17, 9-23, 16-30)
- pIC50 [1]: 7.15
- pIC50 [2]: < 5.30

SMILES: CC[C@H](C)[C@@H]1NC(=O)[C@@H]2CSSC[C@@H]3NC(=O)[C@H](C(C)C)NC(=O)[C@H](CC(C)C)NC(=O)[C@H](CC(N)=O)NC(=O)[C@@H]4CCCN4C(=O)[C@H](CCCNC(=N)N)NC(=O)[C@H](CSSC[C@H](NC(=O)[C@@H](N)CCCCN)C(=O)N[C@@H](CC(C)C)C(=O)NCC(=O)N[C@@H](Cc4ccccc4)C(=O)N[C@@H](CCSC)C(=O)N[C@@H](CCCNC(=N)N)C(=O)N[C@@H](CCCCN)C(=O)N2)NC(=O)[C@H](CSSC[C@@H](C(=O)N[C@@H](CCCCN)C(=O)N[C@@H](Cc2ccc(O)cc2)C(=O)N[C@H](C(=O)N[C@@H](Cc2ccccc2)C(N)=O)C(C)C)NC(=O)[C@H](Cc2c[nH]c4ccccc24)NC(=O)[C@H](CCCCN)NC(=O)[C@H](Cc2cnc[nH]2)NC(=O)[C@H]([C@@H](C)O)NC(=O)[C@H](CCCNC(=N)N)NC(=O)[C@H](CO)NC3=O)NC(=O)[C@H](CCCCN)NC(=O)[C@H](CC(=O)O)NC(=O)[C@H](CC(N)=O)NC(=O)[C@H](CC(=O)O)NC(=O)[C@@H]2CCCN2C1=O (H-KCLGFMRKCIPDNDKCCRPNLVCSRTHKWCKYVF-NH2; disulfide 2-17, 9-23, 16-30)
- pIC50 [2]: < 5.30

SMILES: CC[C@H](C)[C@@H]1NC(=O)[C@@H]2CSSC[C@@H]3NC(=O)[C@H](C(C)C)NC(=O)[C@H](CC(C)C)NC(=O)[C@H](CC(N)=O)NC(=O)[C@@H]4CCCN4C(=O)[C@H](CCCNC(=N)N)NC(=O)[C@H](CSSC[C@H](NC(=O)[C@@H](N)CCC(=O)O)C(=O)N[C@@H](CC(C)C)C(=O)NCC(=O)N[C@@H](Cc4ccccc4)C(=O)N[C@@H](CCSC)C(=O)N[C@@H](CCCNC(=N)N)C(=O)N[C@@H](CCCCN)C(=O)N2)NC(=O)[C@H](CSSC[C@@H](C(=O)N[C@@H](CCCCN)C(=O)N[C@@H](Cc2ccc(O)cc2)C(=O)N[C@H](C(=O)N[C@@H](Cc2ccccc2)C(N)=O)C(C)C)NC(=O)[C@H](Cc2c[nH]c4ccccc24)NC(=O)[C@H](CCCCN)NC(=O)[C@H](Cc2cnc[nH]2)NC(=O)[C@H]([C@@H](C)O)NC(=O)[C@H](CCCNC(=N)N)NC(=O)[C@H](CO)NC3=O)NC(=O)[C@H](CCCCN)NC(=O)[C@H](CC(=O)O)NC(=O)[C@H](CC(N)=O)NC(=O)[C@H](CC(=O)O)NC(=O)[C@@H]2CCCN2C1=O (H-ECLGFMRKCIPDNDKCCRPNLVCSRTHKWCKYVF-NH2; disulfide 2-17, 9-23, 16-30)
- pIC50 [2]: < 5.30

SMILES: CC[C@H](C)[C@@H]1NC(=O)[C@@H]2CSSC[C@@H]3NC(=O)[C@H](CCCNC(=N)N)NC(=O)[C@H](CC(C)C)NC(=O)[C@H](CC(N)=O)NC(=O)[C@@H]4CCCN4C(=O)[C@H](CCCNC(=N)N)NC(=O)[C@H](CSSC[C@H](NC(=O)[C@@H](N)CC(=O)O)C(=O)N[C@@H](CC(C)C)C(=O)NCC(=O)N[C@@H](Cc4ccccc4)C(=O)N[C@@H](CCSC)C(=O)N[C@@H](CCCNC(=N)N)C(=O)N[C@@H](CCCCN)C(=O)N2)NC(=O)[C@H](CSSC[C@@H](C(=O)N[C@@H](CCCCN)C(=O)N[C@@H](Cc2ccc(O)cc2)C(=O)N[C@H](C(=O)N[C@@H](Cc2ccccc2)C(N)=O)C(C)C)NC(=O)[C@H](Cc2c[nH]c4ccccc24)NC(=O)[C@H](CCCCN)NC(=O)[C@H](Cc2cnc[nH]2)NC(=O)[C@H]([C@@H](C)O)NC(=O)[C@H](CCCNC(=N)N)NC(=O)[C@H](CO)NC3=O)NC(=O)[C@H](CCCCN)NC(=O)[C@H](CC(=O)O)NC(=O)[C@H](CC(N)=O)NC(=O)[C@H](CC(=O)O)NC(=O)[C@@H]2CCCN2C1=O (H-DCLGFMRKCIPDNDKCCRPNLRCSRTHKWCKYVF-NH2; disulfide 2-17, 9-23, 16-30)
- pIC50 [2]: < 5.30

SMILES: CC[C@H](C)[C@@H]1NC(=O)[C@@H]2CSSC[C@@H]3NC(=O)[C@H](C(C)C)NC(=O)[C@H](CC(C)C)NC(=O)[C@H](CC(N)=O)NC(=O)[C@@H]4CCCN4C(=O)[C@H](CCCNC(=N)N)NC(=O)[C@H](CSSC[C@H](NC(=O)[C@@H](N)CC(=O)O)C(=O)N[C@@H](CC(C)C)C(=O)NCC(=O)N[C@@H](Cc4ccccc4)C(=O)N[C@@H](CCSC)C(=O)N[C@@H](CCCNC(=N)N)C(=O)N[C@@H](CCC(=O)O)C(=O)N2)NC(=O)[C@H](CSSC[C@@H](C(=O)N[C@@H](CCCCN)C(=O)N[C@@H](Cc2ccc(O)cc2)C(=O)N[C@H](C(=O)N[C@@H](Cc2ccccc2)C(N)=O)C(C)C)NC(=O)[C@H](Cc2c[nH]c4ccccc24)NC(=O)[C@H](CCCCN)NC(=O)[C@H](Cc2cnc[nH]2)NC(=O)[C@H]([C@@H](C)O)NC(=O)[C@H](CCCNC(=N)N)NC(=O)[C@H](CO)NC3=O)NC(=O)[C@H](CCCCN)NC(=O)[C@H](CC(=O)O)NC(=O)[C@H](CC(N)=O)NC(=O)[C@H](CC(=O)O)NC(=O)[C@@H]2CCCN2C1=O (H-DCLGFMRECIPDNDKCCRPNLVCSRTHKWCKYVF-NH2; disulfide 2-17, 9-23, 16-30)
- pIC50 [2]: < 5.30

SMILES: CSCC[C@@H]1NC(=O)[C@H](Cc2ccccc2)NC(=O)CNC(=O)[C@H](CC(C)C)NC(=O)[C@@H](NC(=O)[C@@H](N)CC(=O)O)CSSC[C@@H]2NC(=O)[C@@H]3CSSC[C@@H](C(=O)N[C@@H](CCCCN)C(=O)N[C@@H](Cc4ccc(O)cc4)C(=O)N[C@H](C(=O)N[C@@H](Cc4ccccc4)C(N)=O)C(C)C)NC(=O)[C@H](Cc4c[nH]c5ccccc45)NC(=O)[C@H](CCCCN)NC(=O)[C@H](Cc4cnc[nH]4)NC(=O)[C@H]([C@@H](C)O)NC(=O)[C@H](CCCNC(=N)N)NC(=O)[C@H](CO)NC(=O)[C@H](CSSC[C@H](NC(=O)[C@H](CCCCN)NC(=O)[C@H](CCCNC(=N)N)NC1=O)C(=O)N[C@@H](C(C)C)C(=O)N1CCC[C@H]1C(=O)N[C@@H](CC(=O)O)C(=O)N[C@@H](CC(N)=O)C(=O)N[C@@H](CC(=O)O)C(=O)N[C@@H](CCCCN)C(=O)N3)NC(=O)[C@H](C(C)C)NC(=O)[C@H](CC(C)C)NC(=O)[C@H](CC(N)=O)NC(=O)[C@@H]1CCCN1C(=O)[C@H](CCCNC(=N)N)NC2=O (H-DCLGFMRKCVPDNDKCCRPNLVCSRTHKWCKYVF-NH2; disulfide 2-17, 9-23, 16-30)
- pIC50 [2]: < 5.30

SMILES: CSCC[C@@H]1NC(=O)[C@H](Cc2ccccc2)NC(=O)CNC(=O)[C@H](CC(C)C)NC(=O)[C@@H](NC(=O)[C@@H](N)CC(=O)O)CSSC[C@@H]2NC(=O)[C@@H]3CSSC[C@@H](C(=O)N[C@@H](CCCCN)C(=O)N[C@@H](Cc4ccc(O)cc4)C(=O)N[C@H](C(=O)N[C@@H](Cc4ccccc4)C(N)=O)C(C)C)NC(=O)[C@H](Cc4c[nH]c5ccccc45)NC(=O)[C@H](CCCCN)NC(=O)[C@H](Cc4cnc[nH]4)NC(=O)[C@H]([C@@H](C)O)NC(=O)[C@H](CCCNC(=N)N)NC(=O)[C@H](CO)NC(=O)[C@H](CSSC[C@H](NC(=O)[C@H](CCCCN)NC(=O)[C@H](CCCNC(=N)N)NC1=O)C(=O)N[C@@H](Cc1ccc(C(=O)O)cc1)C(=O)N1CCC[C@H]1C(=O)N[C@@H](CC(=O)O)C(=O)N[C@@H](CC(N)=O)C(=O)N[C@@H](CC(=O)O)C(=O)N[C@@H](CCCCN)C(=O)N3)NC(=O)[C@H](C(C)C)NC(=O)[C@H](CC(C)C)NC(=O)[C@H](CC(N)=O)NC(=O)[C@@H]1CCCN1C(=O)[C@H](CCCNC(=N)N)NC2=O
- pIC50 [2]: < 5.32
